Reference: ChEMBL document CHEMBL3853294, “Design, synthesis and biological evaluation of novel HSP70 inhibitors: N, N'-disubstituted thiourea derivatives” (Eur J Med Chem, 2016)

species on record: Homo sapiens; experiment: Inhibition of HSP70 in human BT/LapR1.0 cells assessed as potentiation of 1 uM of lapatinib-induced growth inhibition after 72 hrs by measuring coefficient of drug interaction by cell titer-glo based luminescence assay; details: not given

| Compound | Activity |
| --- | --- |
| COc1cc(/C=C/C(=O)NC(CC(C)(C)C)NC(=S)Nc2ccccn2)cc(OC)c1OC (stereo unspecified) | < 1 |
| COc1cc(/C=C/C(=O)NC(CC(C)C)NC(=S)Nc2ccccn2)cc(OC)c1OC (stereo unspecified) | < 1 |
| CC(C)C(NC(=O)/C=C/c1ccccc1)NC(=S)NC1CCCCC1 (stereo unspecified) | < 1 |
| CNC(=S)NC(CC(C)C)NC(=O)/C=C/c1cc(OC)c(OC)c(OC)c1 (stereo unspecified) | < 1 |
| O=C(/C=C/c1ccccc1)NC(NC(=S)Nc1ccccn1)C1CC1 (stereo unspecified) | < 1 |
| COc1cc(/C=C/C(=O)NC(NC(=S)Nc2ccccc2)C2CC2)cc(OC)c1OC (stereo unspecified) | < 1 |
| COc1cc(/C=C/C(=O)NC(NC(=S)Nc2ccccc2C)C2CC2)cc(OC)c1OC (stereo unspecified) | 0.79 |
| CC(C)C(NC(=O)/C=C/c1ccccc1)NC(=S)Nc1ccccc1 (stereo unspecified) | < 1 |

target: Chaperone protein DnaK (Escherichia coli) (UniProt P0A6Y8); experiment: Inhibition of Escherichia coli DnaK ATPase activity at 200 uM incubated on shaker for 10 mins followed by 30 mins incubation by malachite green reagent based colorimetric assay; details: not given

| Compound | inhibition [%] |
| --- | --- |
| COc1cc(/C=C/C(=O)NC(CC(C)(C)C)NC(=S)Nc2ccccn2)cc(OC)c1OC (stereo unspecified) | < 20 |
| COc1cc(/C=C/C(=O)NC(CC(C)C)NC(=S)Nc2ccccn2)cc(OC)c1OC (stereo unspecified) | < 20 |
| O=C(/C=C/c1ccccc1)NC(NC(=S)Nc1ccccn1)C1CC1 (stereo unspecified) | < 20 |
| COc1cc(/C=C/C(=O)NC(NC(=S)Nc2ccccc2)C2CC2)cc(OC)c1OC (stereo unspecified) | 50.5 |
| CC(C)C(NC(=O)/C=C/c1ccccc1)NC(=S)Nc1ccccc1 (stereo unspecified) | < 20 |

The next lines start with the values.

| inhibition [%] | Compound |
| --- | --- |
| < 20 | CC(C)C(NC(=O)/C=C/c1ccccc1)NC(=S)NC1CCCCC1 (stereo unspecified) |
| < 20 | CNC(=S)NC(CC(C)C)NC(=O)/C=C/c1cc(OC)c(OC)c(OC)c1 (stereo unspecified) |
| < 20 | COc1cc(/C=C/C(=O)NC(NC(=S)Nc2ccccc2C)C2CC2)cc(OC)c1OC (stereo unspecified) |

species on record: Homo sapiens; experiment: Inhibition of HSP70 in human BT/LapR1.0 cells assessed as potentiation of 1 uM of lapatinib-induced growth inhibition at 10 uM after 72 hrs by cell titer-glo based luminescence assay; details: not given
Procedure, shortened: (§1)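 Cells were trypsinised and seeded at 5000 cells/well, then cultured 24 h at 37 °C. Compound was added at 10 µM, alone or with 1 µM lapatinib, and incubated 72 h at 37 °C. CellTiter-Glo reagent was added at a volume equal to the medium, followed by 3 min shaking and 10 min at room temperature. Luminescence (ATP) was read and normalised to the blank control group.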

| Compound | growth inhibition (GI) [%] |
| --- | --- |
| COc1cc(/C=C/C(=O)NC(CC(C)(C)C)NC(=S)Nc2ccccn2)cc(OC)c1OC (stereo unspecified) | 65.9 |
| COc1cc(/C=C/C(=O)NC(CC(C)C)NC(=S)Nc2ccccn2)cc(OC)c1OC (stereo unspecified) | 61 |
| CC(C)C(NC(=O)/C=C/c1ccccc1)NC(=S)NC1CCCCC1 (stereo unspecified) | 75.8 |
| CNC(=S)NC(CC(C)C)NC(=O)/C=C/c1cc(OC)c(OC)c(OC)c1 (stereo unspecified) | 30.9 |
| O=C(/C=C/c1ccccc1)NC(NC(=S)Nc1ccccn1)C1CC1 (stereo unspecified) | 25.2 |
| COc1cc(/C=C/C(=O)NC(NC(=S)Nc2ccccc2)C2CC2)cc(OC)c1OC (stereo unspecified) | 56 |
| COc1cc(/C=C/C(=O)NC(NC(=S)Nc2ccccc2C)C2CC2)cc(OC)c1OC (stereo unspecified) | 44.2 |
| CC(C)C(NC(=O)/C=C/c1ccccc1)NC(=S)Nc1ccccc1 (stereo unspecified) | 30 |

test system: not listed separately; experiment: Growth inhibition of human BT474 cells at 10 uM after 72 hrs by cell titer-glo based luminescence assay; parameters: species or system BT-474; details: read-out: GI; procedure, shortened: as §1

| Compound | inhibition at 72 h, 10 µM [%] |
| --- | --- |
| COc1cc(/C=C/C(=O)NC(CC(C)(C)C)NC(=S)Nc2ccccn2)cc(OC)c1OC (stereo unspecified) | 25.8 |
| COc1cc(/C=C/C(=O)NC(CC(C)C)NC(=S)Nc2ccccn2)cc(OC)c1OC (stereo unspecified) | 24.9 |
| CC(C)C(NC(=O)/C=C/c1ccccc1)NC(=S)NC1CCCCC1 (stereo unspecified) | 10.3 |
| CNC(=S)NC(CC(C)C)NC(=O)/C=C/c1cc(OC)c(OC)c(OC)c1 (stereo unspecified) | 10.5 |
| O=C(/C=C/c1ccccc1)NC(NC(=S)Nc1ccccn1)C1CC1 (stereo unspecified) | 2.4 |
| COc1cc(/C=C/C(=O)NC(NC(=S)Nc2ccccc2)C2CC2)cc(OC)c1OC (stereo unspecified) | 12.2 |
| COc1cc(/C=C/C(=O)NC(NC(=S)Nc2ccccc2C)C2CC2)cc(OC)c1OC (stereo unspecified) | 44 |
| CC(C)C(NC(=O)/C=C/c1ccccc1)NC(=S)Nc1ccccc1 (stereo unspecified) | 9.4 |

test system: BT-474; experiment: Potentiation of lapatinib-induced growth inhibition of human BT474 cells assessed as coefficient of drug interaction after 72 hrs by cell titer-glo based luminescence assay; type: functional; details: not given

| Compound | Activity |
| --- | --- |
| COc1cc(/C=C/C(=O)NC(CC(C)(C)C)NC(=S)Nc2ccccn2)cc(OC)c1OC (stereo unspecified) | <1 |
| COc1cc(/C=C/C(=O)NC(CC(C)C)NC(=S)Nc2ccccn2)cc(OC)c1OC (stereo unspecified) | <1 |
| CC(C)C(NC(=O)/C=C/c1ccccc1)NC(=S)NC1CCCCC1 (stereo unspecified) | <1 |
| CNC(=S)NC(CC(C)C)NC(=O)/C=C/c1cc(OC)c(OC)c(OC)c1 (stereo unspecified) | <1 |
| O=C(/C=C/c1ccccc1)NC(NC(=S)Nc1ccccn1)C1CC1 (stereo unspecified) | <1 |
| COc1cc(/C=C/C(=O)NC(NC(=S)Nc2ccccc2)C2CC2)cc(OC)c1OC (stereo unspecified) | <1 |
| COc1cc(/C=C/C(=O)NC(NC(=S)Nc2ccccc2C)C2CC2)cc(OC)c1OC (stereo unspecified) | <1 |
| CC(C)C(NC(=O)/C=C/c1ccccc1)NC(=S)Nc1ccccc1 (stereo unspecified) | <1 |

test system: BT-474; experiment: Potentiation of lapatinib-induced growth inhibition of human BT474 cells at 10 uM after 72 hrs by cell titer-glo based luminescence assay; type: functional; details: BT-474, 72 h, read-out: GI; procedure, shortened: as §1

| Compound | inhibition of growth at 10 µM [%] |
| --- | --- |
| COc1cc(/C=C/C(=O)NC(CC(C)(C)C)NC(=S)Nc2ccccn2)cc(OC)c1OC (stereo unspecified) | 88.5 |
| COc1cc(/C=C/C(=O)NC(CC(C)C)NC(=S)Nc2ccccn2)cc(OC)c1OC (stereo unspecified) | 87.8 |
| CC(C)C(NC(=O)/C=C/c1ccccc1)NC(=S)NC1CCCCC1 (stereo unspecified) | 80.6 |
| CNC(=S)NC(CC(C)C)NC(=O)/C=C/c1cc(OC)c(OC)c(OC)c1 (stereo unspecified) | 79.8 |
| O=C(/C=C/c1ccccc1)NC(NC(=S)Nc1ccccn1)C1CC1 (stereo unspecified) | 78.8 |
| COc1cc(/C=C/C(=O)NC(NC(=S)Nc2ccccc2)C2CC2)cc(OC)c1OC (stereo unspecified) | 85.2 |
| COc1cc(/C=C/C(=O)NC(NC(=S)Nc2ccccc2C)C2CC2)cc(OC)c1OC (stereo unspecified) | 87.4 |
| CC(C)C(NC(=O)/C=C/c1ccccc1)NC(=S)Nc1ccccc1 (stereo unspecified) | 82 |

test system: not listed separately; experiment: Growth inhibition of human BT/LapR1.0 cells at 10 uM after 72 hrs by cell titer-glo based luminescence assay; details: read-out: GI; procedure, shortened: as §1

| Compound | inhibition at 72 h, 10 µM [%] |
| --- | --- |
| COc1cc(/C=C/C(=O)NC(CC(C)(C)C)NC(=S)Nc2ccccn2)cc(OC)c1OC (stereo unspecified) | 31.5 |
| COc1cc(/C=C/C(=O)NC(CC(C)C)NC(=S)Nc2ccccn2)cc(OC)c1OC (stereo unspecified) | 38.7 |
| CC(C)C(NC(=O)/C=C/c1ccccc1)NC(=S)NC1CCCCC1 (stereo unspecified) | 13.3 |
| CNC(=S)NC(CC(C)C)NC(=O)/C=C/c1cc(OC)c(OC)c(OC)c1 (stereo unspecified) | 13 |
| O=C(/C=C/c1ccccc1)NC(NC(=S)Nc1ccccn1)C1CC1 (stereo unspecified) | 6 |
| COc1cc(/C=C/C(=O)NC(NC(=S)Nc2ccccc2)C2CC2)cc(OC)c1OC (stereo unspecified) | 13.7 |
| COc1cc(/C=C/C(=O)NC(NC(=S)Nc2ccccc2C)C2CC2)cc(OC)c1OC (stereo unspecified) | 6.8 |
| CC(C)C(NC(=O)/C=C/c1ccccc1)NC(=S)Nc1ccccc1 (stereo unspecified) | 11.5 |
